Data reported in ChEMBL document CHEMBL3734694, “Design, synthesis, and anticancer evaluation of long-chain alkoxylated mono-carbonyl analogues of curcumin” (Eur J Med Chem, 2015).

Legend:
[1] = test system: CT26; test: Cytotoxicity against mouse CT26 cells assessed as inhibition of cell proliferation incubated for 72 hrs by MTS assay; type: functional, cell-based; conditions: CT26, 72 h
Summary of the method: (§1)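 Cells in RPMI-1640 with 10% heat-inactivated FBS at 37°C, 5% CO2. Seeded at 4000 cells/well in triplicate and attached overnight. Exposed to various concentrations for 72 h. MTS added for a further 4 h; absorbance at 490 nm. IC50 = concentration for 50% growth inhibition, as mean ± SEM of three independent tests.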

[2] = Cytotoxicity against human MGC803 cells assessed as inhibition of cell proliferation at 10 uM incubated for 72 hrs by MTS assay; type: functional; conditions: MGC-803, 72 h
Summary of the method: (§2)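 Single-concentration MTS screen at 10 μM. Cells in RPMI-1640 with 10% FBS, seeded at 4000 cells/well in triplicate, attached overnight, then exposed for 72 h at 37°C, 5% CO2. MTS for 4 h; absorbance 490 nm. Reported as % inhibition.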

[3] = Cytotoxicity against human GES-1 cells assessed as inhibition of cell proliferation incubated for 72 hrs by MTS assay; type: functional, cell-based; conditions: GES1, 72 h; summary of the method: as §1
[4] = Cytotoxicity against human SGC7901 cells assessed as inhibition of cell proliferation at 10 uM incubated for 72 hrs by MTS assay; type: functional; conditions: SGC-7901, 72 h; summary of the method: as §2
[5] = Cytotoxicity against human SW620 cells assessed as inhibition of cell proliferation at 10 uM incubated for 72 hrs by MTS assay; type: functional; conditions: SW-620, 72 h; summary of the method: as §2
[6] = Cytotoxicity against human SGC7901 cells assessed as inhibition of cell proliferation incubated for 72 hrs by MTS assay; type: functional, cell-based; conditions: SGC-7901, 72 h; summary of the method: as §1
[7] = Cytotoxicity against human MGC803 cells assessed as inhibition of cell proliferation incubated for 72 hrs by MTS assay; type: functional, cell-based; conditions: MGC-803, 72 h; summary of the method: as §1
[8] = Cytotoxicity against human SW620 cells assessed as inhibition of cell proliferation incubated for 72 hrs by MTS assay; type: functional, cell-based; conditions: SW-620, 72 h; summary of the method: as §1
[9] = test system: CT26; test: Cytotoxicity against mouse CT26 cells at 10 uM assessed as inhibition of cell proliferation incubated for 72 hrs by MTS assay; type: functional; conditions: CT26, 72 h; summary of the method: as §2

Compound | IC50 [1] [µM] | inhibition at 10 µM [2] [%] | IC50 [3] [µM] | inhibition at 10 µM [4] [%] | inhibition at 10 µM [5] [%] | IC50 [6] [µM] | IC50 [7] [µM] | IC50 [8] [µM] | inhibition at 10 µM [9] [%]
COc1cc(/C=C2\CC/C(=C\c3ccc(OCCCN4CCCCC4)c(OC)c3)C2=O)ccc1OCCCBr | 3.86 | 91.4 | 7.03 | 89 | 84.5 | 5.08 | 7.31 | 4.47 | 90.2
COc1cc(/C=C2\CCC/C(=C\c3ccc(OCCCN4CCN(C)CC4)c(OC)c3)C2=O)ccc1OCCCN1CCN(C)CC1 | 2.01 | 77.5 | 3.27 | 84.8 | 86.7 | 1.88 | 1.94 | 1.04 | 109
COc1cc(/C=C2\CCC/C(=C\c3ccc(OCCCBr)c(OC)c3)C2=O)ccc1OCCCBr |  | -8.68 |  | 18.9 | 61.2 |  |  |  | 49.8
O=C1/C(=C/c2ccc(OCCBr)cc2)CCC/C1=C\c1ccc(OCCBr)cc1 |  | 0.05 |  | 10.8 | 0.12 |  |  |  | 58.3
COc1ccc(/C=C/C(=O)/C=C/c2ccc(OCCCN3CCOCC3)c(OC)c2)c(F)c1 |  | 3.64 |  | 51.6 | 79.3 |  |  |  | 67.6
COc1cc(/C=C/C(=O)/C=C/c2ccc(C(C)(C)C)cc2)ccc1OCCCN1CCOCC1 | 3.26 | 84.2 | 3.03 | 76.2 | 84.8 | 2.77 | 2.45 | 1.62 | 90.7
COc1cc(/C=C/C(=O)/C=C/c2c(C)cc(C)cc2C)ccc1OCCCN1CCOCC1 | 7.01 | 80.7 | 8.06 | 78.1 | 83.6 | 7.67 | 8.46 | 3.38 | 89.6
COc1cc(/C=C2\CCC/C(=C\c3ccc(OCCCn4ccnc4)c(OC)c3)C2=O)ccc1OCCCn1ccnc1 | 3.59 | 88.5 | 2.87 | 85 | 82.4 | 3.38 | 2.21 | 2.79 | 90.9
CCN(CC)CCCOc1ccc(/C=C2\CCC/C(=C\c3ccc(OCCCBr)c(OC)c3)C2=O)cc1OC | 12.8 | 87 | 14.1 | 86.4 | 85.3 | 11.9 | 15.5 | 4.65 | 92.3
COc1cc(OC)c(/C=C/C(=O)/C=C/c2ccc(OCCCN3CCOCC3)c(OC)c2)c(OC)c1 |  | 5.96 |  | 9.22 | 33.9 |  |  |  | 65.8
COc1ccccc1/C=C/C(=O)/C=C/c1ccc(OCCCBr)c(OC)c1 | 6.39 | 80.1 | 4.11 | 74.8 | 81.5 | 2.84 | 6.69 | 3.53 | 77.2
COc1cc(/C=C2\CCC/C(=C\c3ccc(OCCCN4CCCCC4)c(OC)c3)C2=O)ccc1OCCCBr |  | 26.9 |  | 24.4 | 50 |  |  |  | 61.2
COc1cc(/C=C2\CC/C(=C\c3ccc(OCCBr)c(OC)c3)C2=O)ccc1OCCBr |  | 8.38 |  | 20.4 | 38.5 |  |  |  | 58.6
CCCN(CCC)CCCOc1ccc(/C=C2\CCC/C(=C\c3ccc(OCCCN(CCC)CCC)c(OC)c3)C2=O)cc1OC |  | -18.4 |  | 2.83 | 10.3 |  |  |  | 8.04
COc1ccccc1/C=C/C(=O)/C=C/c1ccc(OCCBr)c(OC)c1 | 4.51 | 76.2 | 4.04 | 78.7 | 83.7 | 4.52 | 5.52 | 4.43 | 70.5
COc1cc(/C=C2\CC/C(=C\c3ccc(OCCCBr)c(OC)c3)C2=O)ccc1OCCCBr |  | 5.56 |  | 6.48 | 27.4 |  |  |  | 71
